In ChEMBL document CHEMBL1123469, “Synthesis and activity of 6-aryl-3-(hydroxypolymethyleneamino)pyridazines in animal models of epilepsy” (1986):

How the values were obtained:
Format in all cases: functional
Mus musculus [1] = assay: Evaluated for Bicuculline-induced lethality (anticonvulsant activity) when administered orally in mice.; settings: po
Outline: (§1)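 Female Swiss albino CD1 mice (18-23 g), oral dosing (20 mL/kg); test compounds dissolved in dilute HCl (pH 3), reference drugs suspended in 5% gum tragacanth. Bicuculline challenge, scoring protection from seizures and from lethality. […] Weakly active agents reported as percent protected at the stated dose.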

Mus musculus [2] = species: Mus musculus; assay: Sedative property by the rotarod test
Outline: (§2)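 Motor coordination was tested on the rotorod in groups of 10 female Swiss CD1 mice (18-23 g). Drug or vehicle was given orally, test compounds in dilute HCl (pH 3), 60 min before testing.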

Mus musculus [3] = assay: Anticonvulsant activity when administered 100 mg/kg orally in mice Maximal electroshock (MES); settings: route oral
Outline: (§3)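 Female Swiss CD1 mice (18-23 g), groups of 10, were dosed orally at 20 mL/kg. Test compounds were given in dilute HCl (pH 3) and references in 5% gum tragacanth, 60 min before a 60-V alternating current for 0.3 s through corneal electrodes. Protection meant abolition of the hindlimb tonic extensor component.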

Mus musculus [4] = assay: Evaluated for the sedative property by the rotarod test at 100 mg/kg.; outline: as §2
Mus musculus [5] = assay: Evaluated for Bicuculline-induced seizures (anticonvulsant activity) when administered at 100 mg/kg orally in mice.; settings: route oral
Outline: (§4)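 Female Swiss CD1 mice (18-23 g) were dosed orally at 20 mL/kg, test compounds in dilute HCl (pH 3) and references in gum tragacanth. Protection against bicuculline- or pentylenetetrazole-induced clonic/tonic seizures and lethality was scored.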

Mus musculus [6] = assay: Evaluated for Bicuculline-induced lethality (anticonvulsant activity) when administered 100 mg/kg orally in mice.; settings: route oral; outline: as §1
Mus musculus [7] = assay: Evaluated for anticonvulsant activity when administered orally in mice by Maximal electroshock (MES).; settings: po; outline: as §3
Mus musculus [8] = assay: Evaluated for Bicuculline-induced seizures (anticonvulsant activity) when administered orally in mice.; settings: po; outline: as §4
Papio hamadryas = species: Papio hamadryas; assay: Antagonist activity to generalized seizures Photically induced seizures in senegalese Papio papio baboons
Outline: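 Naturally photosensitive baboons of both sexes (4-7 kg) were dosed orally, test compounds in dilute HCl (pH 3) and references in 5% gum tragacanth, at 4 mL/kg. They were photically stimulated at hourly intervals afterwards, and the myoclonic response was graded after Killam. Threshold active dose is the first dose that protected at least two of four animals for at least 2 h.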

Mus musculus [9] = assay: Anticonvulsant activity in Clonic seizures when administered orally in mice; settings: po; outline: as §4
Mus musculus [10] = assay: Anticonvulsant activity in tonic seizures when administered orally in mice; settings: po
Mus musculus [11] = species: Mus musculus; assay: Sedative properties by the rotarod test; outline: as §2
Mus musculus [12] = assay: Anticonvulsant activity in Maximal electroshock (MES) when administered orally in mice; settings: po; outline: as §3
Rattus norvegicus = species: Rattus norvegicus; assay: Antagonist activity to generalized seizures kindled amygdaloid seizures in rats
Outline: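 Male Sprague-Dawley rats (200-500 g), groups of 10, carried platinum electrodes in the right basolateral amygdala. They counted as kindled after stage-5 seizures on 3 consecutive days at 30-90 μA. A control stimulation was followed by an oral dose (5 mL/kg) and restimulation 1 h later. After-discharge duration and Racine seizure stage were compared with vehicle.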

Mus musculus [13] = assay: Compound was evaluated for the sedative property by the rotarod test at 250 mg/kg
Outline: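 Rotorod motor-coordination test in female Swiss albino CD1 mice (18-23 g). Groups of 10 mice dosed with test drug or vehicle 60 min before testing; test compounds dissolved in dilute HCl (pH 3).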

Mus musculus [14] = assay: Compound was evaluated for anticonvulsant activity when administered 250 mg/kg orally in mice Maximal electroshock (MES); settings: route oral; outline: as §3
Mus musculus [15] = assay: Compound was evaluated for Bicuculline-induced lethality (anticonvulsant activity) when administered 250 mg/kg orally in mice; settings: route oral; outline: as §1
Mus musculus [16] = assay: Compound was evaluated for Bicuculline-induced seizures (anticonvulsant activity) when administered 250 mg/kg orally in mice; settings: route oral; outline: as §4

| SMILES | ED50 (Mus musculus [1]) | Protected (Mus musculus [4]) | Protected (Mus musculus [5]) | ED50 (Mus musculus [7]) | further results |
| --- | --- | --- | --- | --- | --- |
| CN(C)C(=O)OC1CCN(c2ccc(-c3ccccc3Cl)nn2)CC1 | 1.1 mg/kg | – | – | – | ED50 (Mus musculus [2]): 8.4 mg/kg |
| OC1CCN(c2ccc(-c3ccccc3Cl)nn2)C1 (centres undefined) | – | 0% | 40% | – | Protected (Mus musculus [3]): 30% |
| O=[N+]([O-])c1cccc(-c2ccc(N3CCC(O)CC3)nn2)c1 | – | 30% | 0% | 79 mg/kg | Protected (Mus musculus [6]): 20% |
| OC1CCN(c2ccc(-c3ccc(Cl)s3)nn2)CC1 | – | 0% | 50% | – | Protected (Mus musculus [3]): 30% |
| N#Cc1cccc(-c2ccc(N3CCC(O)CC3)nn2)c1 | – | 0% | 10% | – | Protected (Mus musculus [3]): 33% |
| OC1CCN(c2ccc(-c3ccc(F)cc3)nn2)CC1 | – | 50% | 10% | – | – |
| CCCC(=O)OC1CCN(c2ccc(-c3ccccc3Cl)nn2)CC1 | 30 mg/kg | 0% | – | – | – |
| Cc1ccccc1-c1ccc(N2CCC(O)CC2)nn1 | 60 mg/kg | – | – | 30 mg/kg | ED50 (Mus musculus [8]): 40 mg/kg |
| O=C1CCN(c2ccc(-c3ccccc3Cl)nn2)CC1 | 25 mg/kg | 40% | – | – | – |
| CC(=O)OC1CCN(c2ccc(-c3ccc(Cl)cc3Cl)nn2)CC1 | 8.3 mg/kg | – | – | 14 mg/kg | ED50 (Mus musculus [8]): 9.8 mg/kg; ED50 (Mus musculus [2]): 70 mg/kg |
| NC(=O)N1c2ccccc2C=Cc2ccccc21 [CARBAMAZEPINE] | 16 mg/kg | – | – | – | Threshold active dose (Papio hamadryas): 100 mg/kg; ED50 (Mus musculus [8]): 29 mg/kg; ED50 (Mus musculus [9]): > 100 mg/kg; ED50 (Mus musculus [10]): 21 mg/kg; ED50 (Mus musculus [11]): 95 mg/kg; ED50 (Mus musculus [12]): 21 mg/kg; Threshold active dose (Rattus norvegicus): 10 mg/kg |
| CCCCNC(=O)OC1CCN(c2ccc(-c3ccccc3Cl)nn2)CC1 | – | 0% | 0% | – | Protected (Mus musculus [3]): 20% |
| CNC(=O)OC1CCN(c2ccc(-c3ccc(F)cc3)nn2)CC1 | – | 20% | 40% | 40 mg/kg | Protected (Mus musculus [6]): 30% |
| Cc1ccc(-c2ccc(N3CCC(O)CC3)nn2)cc1 | – | 0% | 0% | 73 mg/kg | Protected (Mus musculus [6]): 50% |
| CNC(=O)OC1CCN(c2ccc(-c3ccccc3Cl)nn2)CC1 | 9 mg/kg | – | – | – | ED50 (Mus musculus [2]): 37 mg/kg |
| Cc1cccc(-c2ccc(N3CCC(O)CC3)nn2)c1 | 50 mg/kg | 0% | 30% | 36 mg/kg | – |
| O=C(OC1CCN(c2ccc(-c3ccccc3Cl)nn2)CC1)c1ccc(Cl)cc1 | – | 0% | 0% | – | Protected (Mus musculus [3]): 0% |
| O=COC1CCN(c2ccc(-c3ccc(Cl)cc3Cl)nn2)CC1 | – | – | 50% | 24 mg/kg | ED50 (Mus musculus [2]): 69 mg/kg |
| OC1CCN(c2ccc(-c3cccc(Cl)c3)nn2)CC1 | – | 40% | 10% | – | Protected (Mus musculus [6]): 40% |
| Oc1ccc(-c2ccc(N3CCC(O)CC3)nn2)cc1 | – | – | – | – | Protected (Mus musculus [13]): 10%; Protected (Mus musculus [14]): 25%; Protected (Mus musculus [15]): 10%; Protected (Mus musculus [16]): 0% |
| Oc1ccccc1-c1ccc(N2CCC(O)CC2)nn1 | – | – | 0% | – | Protected (Mus musculus [13]): 0%; Protected (Mus musculus [3]): 0% |
| CNC(=O)OC1CCN(c2ccc(-c3ccc(Cl)c(Cl)c3)nn2)CC1 | – | 0% | 0% | – | Protected (Mus musculus [3]): 50% |
| OC1CCN(c2ccc(-c3ccc(Cl)cc3)nn2)CC1 | – | 40% | 0% | 29 mg/kg | Protected (Mus musculus [6]): 70% |
| OC1CCN(c2ccc(-c3cccc(C(F)(F)F)c3)nn2)CC1 | – | 50% | 0% | – | – |
| C/N=C(\S)OC1CCN(c2ccc(-c3ccccc3Cl)nn2)CC1 | 20 mg/kg | – | – | 35 mg/kg | ED50 (Mus musculus [8]): 20 mg/kg |
| CCCC(CCC)C(=O)[O-].[Na+] [VALPROATE SODIUM] | 246 mg/kg | – | – | – | Threshold active dose (Papio hamadryas): 300 mg/kg; ED50 (Mus musculus [8]): 274 mg/kg; ED50 (Mus musculus [9]): 363 mg/kg; ED50 (Mus musculus [10]): 201 mg/kg; ED50 (Mus musculus [11]): 406 mg/kg; ED50 (Mus musculus [12]): 324 mg/kg; Threshold active dose (Rattus norvegicus): 200 mg/kg |
